Assay results from the array DNA melting data of Ke et al. (doi:10.1101/2024.01.08.574731).

Columns and labels:
[1] = folding enthalpy; higher = less favourable; fluorescence melt of hairpins on a sequencing array, two-state fit; settings: sodium 0.088 M
Method in brief: (§1)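 To match UV melts, fitted temperatures were raised by 9.35 °C. These fits were bootstrapped two-state models that gave melting temperature and folding enthalpy, combined by inverse variance over four replicates. The input was normalised Cy3 fluorescence of library hairpins with annealed Cy3 and quencher oligos on a sequenced MiSeq flow cell, imaged in 50 mM Na-HEPES pH 8.0, 25 mM NaCl in 2.5 °C steps up to 60 °C.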

[2] = melting temperature; fluorescence melt of hairpins on a sequencing array, two-state fit, raised by 9.35 °C to match UV melts; settings: sodium 0.088 M
Method in brief: as §1

Sequence	folding enthalpy [1]	Tm [2]
GCTCCGCGAAAGCGTCGC ((..(((....)))..))	-15.9 kcal/mol	35.2 °C
GCTACGCGAAAGCATCGC ((.(.((....)).).))	-9.49 kcal/mol	30.7 °C
GCAGTCGAAAGACCCTGC ((((((....)))..)))	-17.3 kcal/mol	33 °C
GTGCATCCGAAAGGACAC (((..(((....))))))	-11.7 kcal/mol	38.2 °C
GATCCCGCCCGGGATC ((((((....))))))	-32.8 kcal/mol	67.1 °C
GAGACGGGAAACCATCTC ((((.((....)).))))	-24.5 kcal/mol	36.8 °C
CGCCGCGGAAACGCAGCG (((.(((....))).)))	-37.5 kcal/mol	59 °C
GGTACGGGAAACCGTATC (.(((((....))))).)	-25.7 kcal/mol	49.7 °C
GCCAGAGGAAACTCTGGC (((((((....)))))))	-44.8 kcal/mol	69.1 °C
GGGATAGGAAACTGTTCC ((.(.((....)).).))	-16.5 kcal/mol	28.6 °C
GATGAGCCGAAAGGCATC (((..(((....))))))	-10.2 kcal/mol	33.5 °C
GCTATCGAAAGATACAGC ((((((....)))..)))	-20.8 kcal/mol	32.6 °C
GACACCGAAAGGTGAGTC ((((((....)))..)))	-9.36 kcal/mol	37.3 °C
GATCGACAACTCGATC ((((((....))))))	-33.8 kcal/mol	48.5 °C
GGAACGGGAAACCGCTCC (((.(((....))).)))	-28.1 kcal/mol	48.7 °C
GTAAGCGAAAGCTCGTAC ((((((....)))..)))	-8.1 kcal/mol	24.2 °C
GATCAATATTTTGATC ((((((....))))))	-35.6 kcal/mol	45.6 °C
GCGAGAGTTCGC ((((....))))	-16.3 kcal/mol	47.5 °C
GGTGCTGGAAACGGTACC (((.(.(....).).)))	-35.8 kcal/mol	41.2 °C
GACGGAGGAAACTCTGTC (((.(((....))).)))	-39.4 kcal/mol	48 °C
GACACCGGAAACGGCGTC (((.(((....))).)))	-43 kcal/mol	52.6 °C
GGTTTAGGAAACTAAATC (.(((((....))))).)	-22.2 kcal/mol	35.5 °C
GGAGCTGCGAAAGCATCC (((..(((....))))))	-9.48 kcal/mol	32.4 °C

Sequence	folding enthalpy [1]	Tm [2]
GAGTCAGGAAACTGACTC (((((((....)))))))	-37 kcal/mol	62.6 °C
GGCGCAGGAAACCGCGCC (((((.(....).)))))	-37.3 kcal/mol	68.8 °C
GCCGGCGAAAGCCCGGGC ((((((....)))..)))	-17.6 kcal/mol	62.1 °C
GGCCGGCGAAAGCCTGCC (((.(((....))).)))	-29.7 kcal/mol	65.2 °C
GCTGACGAAAGTCTAGC ((((((....))).)))	-22.1 kcal/mol	51.9 °C
GGTTGTCGAAAGACACC (((.(((....))))))	-25.9 kcal/mol	53.1 °C
GTCCCCGAAAGGGAGAC ((((((....))).)))	-30 kcal/mol	53.7 °C
GCAACGCGAAAGCATCGC ((.(.((....)).).))	-13.5 kcal/mol	39.2 °C
GTATTAGGAAACCAATAC (((((.(....).)))))	-14.2 kcal/mol	25.9 °C
GCAGCGCGAAAGCAATGC (((..((....))..)))	-25.3 kcal/mol	54.9 °C
GATCCTGTCAAGGATC ((((((....))))))	-42.7 kcal/mol	64.9 °C
TCCTCGAAAGAGGA (((((....)))))	-17.6 kcal/mol	52.7 °C
GGTTCCGAAAGGATCACC ((((((....)))..)))	-14.7 kcal/mol	33.1 °C
GATCCTCTTCAGGATC ((((((....))))))	-38.2 kcal/mol	51.3 °C
GTAAACCGAAAGGTGTAC (((.(((....))).)))	-23.3 kcal/mol	46.2 °C
GGTCAGGGAAACCTGGTC (..((((....))))..)	-15.9 kcal/mol	35.7 °C
GACTCACGAAAGTGGTC (((.(((....))))))	-20 kcal/mol	46.6 °C
GCAATCGAAAGATCTGC ((((((....))).)))	-18 kcal/mol	35.2 °C
GAGTCCGGAAACGGGCTC (((.(((....))).)))	-33 kcal/mol	63.3 °C
GATCTCTCTGAGATC ((((((...))))))	-37.5 kcal/mol	55.4 °C
GATCGCAGTTGCGATC ((((((....))))))	-41.1 kcal/mol	68.6 °C
GCTGCGCGAAAGCGGGGC ((..(((....)))..))	-26.9 kcal/mol	63.1 °C
GATCAGGTTGCTGATC ((((((....))))))	-46.3 kcal/mol	51.2 °C
